Measurements published in ChEMBL document CHEMBL1122194, “Prodrugs of L-cysteine as liver-protective agents. 2(RS)-Methylthiazolidine-4(R)-carboxylic acid, a latent cysteine” (J Med Chem, 1982).

Tests used:
Mus musculus [1] = organism: Mus musculus; test: Tested for Protection from Acetaminophen-Induced Liver Necrosis in Mice (18 animals) and the deaths were observed after the 48 hours due to liver necrosis; Death due to hemorrhagic necrosis of the liver; type: functional
Summary of the method: (§1)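 Male Swiss-Webster mice (18–33 g) were randomized and given acetaminophen 750 mg/kg. Protective agents or saline followed 30 min later. Deaths were counted over 48 h with food and water ad libitum, then survivors were killed by cervical dislocation. Livers were formalin-fixed and sectioned, stained with H&E and Gomori reticulum stain, and necrosis was graded 0 to 4+ by Mitchell criteria. Counts pooled up to two independent experiments.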

Mus musculus [2] = organism: Mus musculus; test: Tested for Protection from Acetaminophen-Induced Liver Necrosis in Mice, Number of animals(mice) with liver necrosis was determined after 0 hour; type: functional
Mus musculus [3] = organism: Mus musculus; test: Tested for Protection from Acetaminophen-Induced Liver Necrosis in Mice, Number of animals(mice) with grade 4+ liver necrosis was determined after 48 hr
Mus musculus [4] = organism: Mus musculus; test: Tested for Protection from Acetaminophen-Induced Liver Necrosis in Mice, Number of animals(mice) with grade 2+ liver necrosis was determined after 48 hours
Mus musculus [5] = organism: Mus musculus; test: Tested for Protection from Acetaminophen-Induced Liver Necrosis in Mice, Number of animals(mice) with grade 3+ liver necrosis was determined after 48 hours
Mus musculus [6] = organism: Mus musculus; test: Tested for Protection from Acetaminophen-Induced Liver Necrosis in Mice (in 10 animals) and the deaths were observed after the 48 hours due to liver necrosis; type: functional; summary of the method: as §1
Mus musculus [7] = organism: Mus musculus; test: Tested for 17 animals(mice) and the deaths were observed after the 48 hours due to liver necrosis; type: functional; summary of the method: as §1
Mus musculus [8] = organism: Mus musculus; test: Tested for Protection from Acetaminophen-Induced Liver Necrosis in Mice (in 18 animals) and the deaths were observed after the 48 hours due to liver necrosis; type: functional; summary of the method: as §1
Mus musculus [9] = organism: Mus musculus; test: Tested for Protection from Acetaminophen-Induced Liver Necrosis in Mice, Number of animals(mice) with liver necrosis was determined after 1 hr; type: functional
Mus musculus [10] = organism: Mus musculus; test: Tested for Protection from Acetaminophen-Induced Liver Necrosis in Mice (in 17 animals) and the deaths were observed after the 48 hours due to liver necrosis; type: functional; summary of the method: as §1
Mus musculus [11] = organism: Mus musculus; test: Tested for Protection from Acetaminophen-Induced Liver Necrosis in Mice, necrosis was determined after 3 hour; type: functional
[12] = Lethal dose after intraperitoneal administration in mice was determined; type: toxicity, organism-based; conditions: mouse, in vivo, ip
Mus musculus [13] = organism: Mus musculus; test: Tested for 10 animals(mice) and the deaths were observed after the 48 hours due to liver necrosis; type: functional; summary of the method: as §1

Row | SMILES | No. of animals with liver necrosis (Mus musculus [2]) | No. of animals with grade 4+ liver necrosis (Mus musculus [3]) | No. of animals with grade 3+ liver necrosis (Mus musculus [5]) | further results
1 | CC(=O)Nc1ccc(O)cc1.CC1N[C@H](C(=O)O)CS1 | 17 | 1 | – | Deaths (Mus musculus [1]): 1
2 | CC(=O)Nc1ccc(O)cc1.O=C(O)C1CSCN1 | 1 | 2 | 4 | No. of animals with grade 2+ liver necrosis (Mus musculus [4]): 1; Deaths (Mus musculus [6]): 4
3 | CC1N[C@H](C(=O)O)CS1 (some centres not stated) | 17 | – | – | Deaths (Mus musculus [7]): 0
4 | CC(=O)N[C@@H](CS)C(=O)O.CC(=O)Nc1ccc(O)cc1 | 13 | 1 | 1 | Deaths (Mus musculus [8]): 1; No. of animals with liver necrosis (Mus musculus [9]): 3
5 | CC(=O)Nc1ccc(O)cc1 [ACETAMINOPHEN] | 1 | 8 | 7 | No. of animals with grade 2+ liver necrosis (Mus musculus [4]): 1; Deaths (Mus musculus [10]): 11
6 | CC(=O)N[C@@H](CS)C(=O)O [ACETYLCYSTEINE] | 15 | – | – | Deaths (Mus musculus [7]): 0; No. of animals with liver necrosis (Mus musculus [9]): 2
7 | O=C(O)C1CSCN1 (configuration not stated) [TIMONACIC] | 9 | – | – | No. of animals with liver necrosis (Mus musculus [11]): 1; LD50 [12]: 164 mg/kg; Deaths (Mus musculus [13]): 3
